Results from different studies.
Each line is one published result; the experiments were not run side by side.
USP28: Ubiquitin carboxyl-terminal hydrolase 28 (USP28, Homo sapiens, UniProt Q96RU2)
sapA: sapA (Haemophilus influenzae, UniProt Q4QL73)

| SMILES | target | assay | endpoint | result |
| --- | --- | --- | --- | --- |
| CCC(C(=O)Nc1cc(NC2CCNC2)ccc1C)n1cc(Br)cc2nc(SCc3ccc(F)cc3)nc1-2 (stereo not drawn) | USP28 | enzyme activity, inhibitor | IC50 | > 100000 nM |
| NCCCC[C@H](NC(=O)[C@@H]1CCCN1)C(=O)N[C@@H](CO)C(=O)N[C@@H](CCC(=O)O)C(=O)N[C@@H](CCC(N)=O)C(=O)O | sapA | binding | Kd | 28 nM |
| CCC(C(=O)Nc1cc(NC2COC2)ccc1C)n1cc(Br)cc2nc(SCc3ccc(F)cc3)nc1-2 (stereo not drawn) | USP28 | enzyme activity, inhibitor | IC50 | > 100000 nM |
| CNC(=O)c1ccc(-c2cnn3ccc(C(=O)N(C)c4ccc(Cl)c(C(=O)OC)c4)cc23)cc1 | TGF-beta receptor type-1 (TGFBR1, Homo sapiens, UniProt P36897) | enzyme activity, inhibitor | IC50 | > 30000 nM |
| CCC(C(=O)Nc1cc(NC2CCNCC2)ccc1C)n1cc(Cl)cc2nc(SCc3ccc(F)cc3)nc1-2 (stereo not drawn) | Ubiquitin carboxyl-terminal hydrolase 7 (USP7, Homo sapiens, UniProt Q93009) | enzyme activity, inhibitor | IC50 | > 100000 nM |
| C[C@@H](O)[C@H](NC(=O)CNC(=O)[C@H](Cc1ccc(O)cc1)NC(=O)[C@H](CO)NC(=O)[C@@H](N)CCCNC(=N)N)C(=O)O | sapA | binding | Kd | 139 nM |
| COC(=O)c1cc(N(C)C(=O)c2ccn3ncc(-c4ccc(C(=O)O)cc4)c3c2)ccc1Cl | Hepatocyte growth factor receptor (MET, Homo sapiens, UniProt P08581) | enzyme activity, inhibitor | IC50 | > 30000 nM |
| C[C@@H](O)[C@H](NC(=O)CNC(=O)[C@H](Cc1ccc(O)cc1)NC(=O)[C@H](CCCNC(=N)N)NC(=O)[C@@H](N)CO)C(=O)O | sapA | binding | Kd | 31 nM |
| CC[C@H](C)[C@H](NC(C)=O)C(=O)N[C@@H](CCC(=O)O)C(=O)N[C@H](C(=O)N[C@H](C=O)CC(=O)O)[C@@H](C)O | Caspase-1 (CASP1, Homo sapiens, UniProt P29466) | enzyme activity, inhibitor | IC50 | 27.5 nM |
